# Experimental data gathered from unrelated publications.
# Lines come from different studies, so protocols differ.
# PIK3CA M1043I: Phosphatidylinositol 4,5-bisphosphate 3-kinase catalytic subunit alpha isoform (PIK3CA, Homo sapiens, UniProt P42336, M1043I)
# PIK3CA: Phosphatidylinositol 4,5-bisphosphate 3-kinase catalytic subunit alpha isoform (PIK3CA, Homo sapiens, UniProt P42336)
# PIK3CA H1047Y: Phosphatidylinositol 4,5-bisphosphate 3-kinase catalytic subunit alpha isoform (PIK3CA, Homo sapiens, UniProt P42336, H1047Y)
# PIK3CA Q546K: Phosphatidylinositol 4,5-bisphosphate 3-kinase catalytic subunit alpha isoform (PIK3CA, Homo sapiens, UniProt P42336, Q546K)
# PIK3CA H1047L: Phosphatidylinositol 4,5-bisphosphate 3-kinase catalytic subunit alpha isoform (PIK3CA, Homo sapiens, UniProt P42336, H1047L)
# PIK3CA I800L: Phosphatidylinositol 4,5-bisphosphate 3-kinase catalytic subunit alpha isoform (PIK3CA, Homo sapiens, UniProt P42336, I800L)
# PIK3CA E545A: Phosphatidylinositol 4,5-bisphosphate 3-kinase catalytic subunit alpha isoform (PIK3CA, Homo sapiens, UniProt P42336, E545A)
# PIK3CA E542K: Phosphatidylinositol 4,5-bisphosphate 3-kinase catalytic subunit alpha isoform (PIK3CA, Homo sapiens, UniProt P42336, E542K)
# PIK3CA E545K: Phosphatidylinositol 4,5-bisphosphate 3-kinase catalytic subunit alpha isoform (PIK3CA, Homo sapiens, UniProt P42336, E545K)
Structure (SMILES),target,test,setting,remaining binding [%]
O=C(NCCCN1CCOCC1)c1ccc(Nc2nccc(-c3cc4ccccc4s3)n2)cc1,PIK3CA M1043I,"binding, competition with immobilised ligand",1 µM,80
COc1ncc2cc3ccccc3nc2c1C#N,PIK3CA,"cell-free assay, competition with immobilised ligand",5 µM,100
CN(C)c1nccc(-c2cnc3ncccn23)n1,PIK3CA H1047Y,binding,1 µM,50
CN1CCN(c2ccc(Nc3nccc(-c4ccccc4)n3)cc2C(F)(F)F)CC1,PIK3CA Q546K,binding,10 µM,68
Cc1ccc(NC(=O)c2ccc(CN3CCN(C)CC3)cc2)cc1Nc1nccc(-c2cccnc2)n1,PIK3CA,"cell-free assay, competition with immobilised ligand",0.1 µM,100
Nc1ncc2c(n1)-c1c([nH]c3ccc(C#CC4CC4)cc13)CCCC2,PIK3CA H1047L,"binding, competition with immobilised ligand",1 µM,80
CN1CCN(c2ccc(Nc3nccc(-c4cccc([N+](=O)[O-])c4)n3)cc2C(F)(F)F)CC1,PIK3CA Q546K,binding,10 µM,37
NS(=O)(=O)c1cc(NC(=O)C2(c3ccccc3Cl)CC2)ccc1Oc1cccc(Cl)c1,PIK3CA H1047Y,"cell-free assay, competition with immobilised ligand",1 µM,76
CN(C)c1ncc(F)c(-c2cnn3ncccc23)n1,PIK3CA H1047Y,binding,1 µM,100
c1ccc(N2CCN(Cc3nc4ccccc4[nH]3)CC2)nc1,PIK3CA,"cell-free assay, competition with immobilised ligand",1 µM,100
O=C(NCCCN1CCOCC1)c1ccc(Nc2ncc(Cl)c(-c3ccc(Cl)s3)n2)cc1,PIK3CA I800L,"binding, competition with immobilised ligand",1 µM,85
O=C(Nc1c[nH]nc1C(=O)NC1CCNCC1)c1cc(F)cc(F)c1,PIK3CA E545A,"binding, competition with immobilised ligand",1 µM,100
F[C@@H]1CCN(c2nccc(-c3cnn4ncccc34)n2)C1,PIK3CA I800L,binding,1 µM,100
C[C@@H](c1ccc(-n2cnc3c(N)ncnc32)cc1)N1CCc2nn(C)c(Cc3ccccc3)c2C1=O,PIK3CA E542K,"binding, competition with immobilised ligand",0.1 µM,83
C=CC(=O)N1CCC(C(=O)NCC(=O)N2CCN(c3nc(-c4cnc(N)nc4C(F)F)nc(N4CCOCC4)n3)CC2)CC1,PIK3CA E545A,"binding, competition with immobilised ligand",1 µM,0.5
O=C(NCC1CCOCC1)c1n[nH]cc1NC(=O)c1c(F)cccc1F,PIK3CA E542K,"binding, competition with immobilised ligand",1 µM,78
COc1cnc(Nc2cccc(S(N)(=O)=O)c2)nc1N1CCN(c2ccccc2)C(=O)C1,PIK3CA I800L,"binding, competition with immobilised ligand",1 µM,59
CC1=C(C#N)C(c2ccc3c(c2)c(NC(=O)c2ccccc2C)nn3C)C(C#N)=C(C)N1,PIK3CA Q546K,"cell-free assay, competition with immobilised ligand",1 µM,87
CNC(=O)[C@@H]1CC[C@@H](n2c(-c3ccc4cnccc4c3)nc3ccc(C(=O)NCc4cccc(C(N)=O)c4)cc32)C1,PIK3CA I800L,"binding, competition with immobilised ligand",1 µM,85
CCCOc1ccc([C@H]2[C@H](C(=O)O)[C@@H](c3ccc4c(c3)OCO4)CN2CC(=O)Nc2c(CC)cccc2CC)cc1,PIK3CA E545A,"cell-free assay, competition with immobilised ligand",1 µM,92
N#Cc1ccccc1CSc1nnc2c(n1)[nH]c1ccccc12,PIK3CA,"binding, competition with immobilised ligand",10 µM,100
Cc1c(NC(=O)c2cc(C(N)=O)nc3cc(F)ccc23)c(C(F)(F)F)nn1Cc1ccc(C#N)cc1,PIK3CA H1047Y,"cell-free assay, competition with immobilised ligand",1 µM,86
O=C(c1ccc(Nc2ncc(Cl)c(-c3ccc(Cl)s3)n2)cc1)N1CCC(N2CCCC2)CC1,PIK3CA H1047L,"binding, competition with immobilised ligand",1 µM,100
CCN1CCN(Cc2ccc(C(=O)Nc3ccc(C)c(Oc4ccc5c(c4)CC(=O)N5)c3)cc2C(F)(F)F)CC1,PIK3CA H1047Y,"binding, competition with immobilised ligand",1 µM,100
CCS(=O)(=O)c1cc2cc(C[C@](O)(CC(C)(C)c3ccc(F)cc3C(N)=O)C(F)(F)F)[nH]c2cn1,PIK3CA I800L,"cell-free assay, competition with immobilised ligand",1 µM,73
CN(c1nccc(-c2cnn3ncccc23)n1)C1CC1,PIK3CA M1043I,binding,1 µM,100
COc1cc(-c2cn(C3CCc4c(F)cccc4N(CC(F)(F)F)C3=O)nn2)ccc1-n1cnc(C)c1 (centres unmarked),PIK3CA E545K,"cell-free assay, competition with immobilised ligand",1 µM,70
N[C@@H]1CCN(c2nccc(-c3cnn4ncccc34)n2)C1,PIK3CA Q546K,binding,1 µM,100
c1cncc(-c2cccc(Nc3nccc(NC4CCCCC4)n3)c2)c1,PIK3CA E545K,"binding, competition with immobilised ligand",10 µM,94
C[C@@H]1CCN(c2nccc(-c3cnn4ncccc34)n2)C1,PIK3CA H1047Y,binding,1 µM,93
O=C1CCc2cc(Nc3cc(OC4CCOCC4)c([N+](=O)[O-])cc3Cl)ccc2N1,PIK3CA,"cell-free assay, competition with immobilised ligand",1 µM,79
O=C(c1ccc(Nc2nccc(-c3cc4ccccc4s3)n2)cc1)N1CCC(N2CCCC2)CC1,"Phosphatidylinositol 4,5-bisphosphate 3-kinase catalytic subunit alpha isoform (PIK3CA, Homo sapiens, UniProt P42336, C420R)","binding, competition with immobilised ligand",1 µM,88
COc1cnc(Nc2cccc(S(N)(=O)=O)c2)nc1N1CCN(c2ccccc2)CC1,PIK3CA Q546K,"binding, competition with immobilised ligand",1 µM,70
CN(CCCC(F)(F)F)c1nccc(-c2cnn3ncccc23)n1,PIK3CA H1047Y,binding,1 µM,100
O=C(c1ccc(Nc2ncc(Cl)c(-c3cc4ccccc4s3)n2)cc1)N1CCC(N2CCCC2)CC1,PIK3CA H1047Y,"binding, competition with immobilised ligand",1 µM,70
